Data from ChEMBL document CHEMBL3393003, “1,2,3,9b-Tetrahydro-5H-imidazo[2,1-a]isoindol-5-ones as a new class of respiratory syncytial virus (RSV) fusion inhibitors. Part 2: identification of BTA9881 as a preclinical candidate” (Bioorg Med Chem Lett, 2015).

Legend:
[1] = test system: Respiratory syncytial virus; assay: Antiviral activity against respiratory syncytial virus A2 infected in human Hep2 cells assessed as reduction in virus-induced cytopathic effect after 5 days by MTT assay; type: functional, organism-based; details: A2, HEp-2, 120 h
Summary of the method: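 HEp2 cells (1.0 × 10⁴/well) infected at low moi (RSV A2 at moi 0.01) and added to serial compound dilutions; incubated 5 days at 37 °C, 5% CO₂. CPE read by MTT (1 mg/ml) metabolism after 2 h incubation.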

[2] = test system: Respiratory syncytial virus; assay: Potency shift index, ratio of EC50 for respiratory syncytial virus A2 infected in human Hep2 in presence of 1.5 mg/mL Alpha-1-acid glycoprotein to EC50 for respiratory syncytial virus A2 infected in human Hep2 in absence of Alpha-1-acid glycoprotein; type: functional
[3] = Cytotoxicity against human Hep2 cells assessed as reduction in cell viability after 5 days by MTT assay; type: cell-based, HEp-2
Summary of the method: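 Uninfected HEp2 cells (1.0 × 10⁴/well) exposed to serial compound dilutions for 5 days at 37 °C, 5% CO₂. Viability read by MTT (1 mg/ml) metabolism after 2 h incubation.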

| Structure (SMILES) | EC50 [1] | Ratio EC50 [2] | CC50 at 120 h [3] |
| --- | --- | --- | --- |
| O=C(c1ccc(F)nc1)N1CCN2C(=O)c3ccncc3[C@@]12c1ccc(Cl)cc1 | 7800 nM |  |  |
| Cn1cccc1C(=O)N1CCN2C(=O)c3ccncc3C21c1ccc(Cl)cc1 (racemic) | 20 nM | 91 | > 20000 nM |
| O=C(c1csc(-c2ccncc2)n1)N1CCN2C(=O)c3ccncc3C12c1ccc(Cl)cc1 (racemic) | 2300 nM |  | > 15000 nM |
| O=C(c1cccnc1)N1CCN2C(=O)c3ccncc3[C@@]12c1ccc(Cl)cc1 | > 1200 nM |  |  |
| O=C(c1ccccn1)N1CCN2C(=O)c3ccncc3C12c1ccc(Cl)cc1 (racemic) | 770 nM |  | > 19000 nM |
| Cc1cc(C(=O)N2CCN3C(=O)c4ccncc4C32c2ccc(Cl)cc2)c(C)o1 (racemic) | 120 nM | 14 | > 18000 nM |
| Cc1nc(C(=O)N2CCN3C(=O)c4ccncc4C23c2ccc(Cl)cc2)cs1 (racemic) | 73 nM | 5.7 | > 18000 nM |
| O=C(c1cscn1)N1CCN2C(=O)c3ccncc3C12c1ccc(Cl)cc1 (racemic) | 180 nM | 16 | > 18000 nM |
| O=C(c1csc(-c2cccs2)n1)N1CCN2C(=O)c3ccncc3C12c1ccc(Cl)cc1 (racemic) | 27 nM | 16 | > 15000 nM |
| O=C(NCc1ccc(F)cc1)N1CCN2C(=O)c3ccncc3C12c1ccc(Cl)cc1 (racemic) | 930 nM |  | > 20000 nM |
| O=C(c1ccoc1)N1CCN2C(=O)c3ccncc3C12c1ccc(Cl)cc1 (racemic) | 96 nM | 2.4 | > 19000 nM |
| O=C(c1ccoc1)N1CCN2C(=O)c3ccncc3[C@@]12c1ccc(Cl)cc1 | 670 nM |  |  |
| O=C(c1ccc(F)cc1)N1CCN2C(=O)c3ccncc3[C@@]12c1ccc(Cl)cc1 | 14000 nM |  |  |
| O=C(Nc1ccc(F)cc1)N1CCN2C(=O)c3ccncc3C12c1ccc(Cl)cc1 (racemic) | 1000 nM |  | > 20000 nM |
| O=C(c1csc(-c2cccnc2)n1)N1CCN2C(=O)c3ccncc3[C@]12c1ccc(Cl)cc1 | 13 nM |  |  |
| O=C(c1ccsc1)N1CCN2C(=O)c3ccncc3C12c1ccc(Cl)cc1 (racemic) | 170 nM | 27 | > 18000 nM |
| Cc1oc(-c2ccccc2)cc1C(=O)N1CCN2C(=O)c3ccncc3C21c1ccc(Cl)cc1 (racemic) | 1600 nM |  | > 15000 nM |
| Cn1cnc(C(=O)N2CCN3C(=O)c4ccncc4C23c2ccc(Cl)cc2)c1 (racemic) | 750 nM |  | > 20000 nM |
| O=C(c1ccon1)N1CCN2C(=O)c3ccncc3C12c1ccc(Cl)cc1 (racemic) | 180 nM | 11 | > 20000 nM |
| O=C(NCCc1ccc(F)cc1)N1CCN2C(=O)c3ccncc3C12c1ccc(Cl)cc1 (racemic) | 620 nM |  | > 20000 nM |
| O=C(c1ccc(F)cc1)N1CCN2C(=O)c3cc[n+]([O-])cc3[C@@]12c1ccc(Cl)cc1 | 8600 nM |  |  |
| O=C(c1cccc(Cl)n1)N1CCN2C(=O)c3ccncc3C12c1ccc(Cl)cc1 (racemic) | 110 nM | 27 | > 17000 nM |
| O=C(c1cc2ccccc2o1)N1CCN2C(=O)c3ccncc3C12c1ccc(Cl)cc1 (racemic) | 6400 nM |  | > 17000 nM |
| O=C(c1ccc(F)cc1)N1CCN2C(=O)c3ccncc3[C@]12c1ccc(Cl)cc1 | 110 nM |  |  |
| O=C(c1ccc(F)cc1)N1CCN2C(=O)c3cc[n+]([O-])cc3[C@]12c1ccc(Cl)cc1 | 170 nM |  |  |
| O=C(c1ccc2ccccc2n1)N1CCN2C(=O)c3ccncc3C12c1ccc(Cl)cc1 (racemic) | 8500 nM |  | > 17000 nM |
| O=C(c1csc(-c2cccnc2)n1)N1CCN2C(=O)c3ccncc3[C@@]12c1ccc(Cl)cc1 | 920 nM |  |  |
| Cn1cncc1C(=O)N1CCN2C(=O)c3ccncc3C21c1ccc(Cl)cc1 (racemic) | 730 nM |  | > 20000 nM |
| O=C(c1ccno1)N1CCN2C(=O)c3ccncc3C12c1ccc(Cl)cc1 (racemic) | 370 nM |  | > 19000 nM |
